Measurements reported in ChEMBL document CHEMBL2331548, “Identification of N-acyl 4-(3-pyridonyl)phenylalanine derivatives and their orally active prodrug esters as dual acting α4β1 and α4β7 receptor antagonists” (Bioorg Med Chem Lett, 2013).
Values after ≈ are worked out from the molar mass of the structure shown. Active and inactive are the calls of the source. No cut-off for these calls is given here.

Assays:
[1] = Clearance in dog at 10 mg/kg, iv; type: ADME, organism-based, Canis lupus familiaris; parameters: dose 10 mg/kg, route intravenous; conditions: in vivo
Outline: (§1)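 Intravenous pharmacokinetics of the acid: rat and dog dosed at 10 mg/kg, monkey at 15 mg/kg. AUC (ng h/mL), clearance (mL/min/kg) and Vss (mL/kg) derived from plasma levels.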

[2] = AUC in dog at 10 mg/kg, iv; type: ADME, organism-based, Canis lupus familiaris; parameters: dose 10 mg/kg, route intravenous; conditions: plasma; outline: as §1
[3] = Clearance in rat at 10 mg/kg, iv; type: ADME, organism-based; parameters: dose 10 mg/kg, route intravenous; conditions: in vivo; outline: as §1
[4] = AUC in rat at 10 mg/kg, iv; type: ADME, organism-based; parameters: dose 10 mg/kg, route intravenous; conditions: plasma; outline: as §1
[5] = Apparent permeability across human Caco2 cells; type: ADME, cell-based; conditions: Caco-2
[6] = biological target: Integrin alpha-4/beta-7 (Homo sapiens) (UniProt P13612+P26010); experiment: Inhibition of human MAdCAM1 binding to integrin alpha4beta7 receptor in human RPMI 8866 cells labeled with Calcein AM relative to RO0270608; type: cell-based
Outline: (§2)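 Serially diluted compound tested for blocking adhesion of Calcein AM-labelled cells to recombinant human counter-ligand: RAMOS cells on VCAM-1 (α4β1) and RPMI 8866 cells on MAdCAM-1 (α4β7). Cells activated beforehand in Mn2+-containing binding buffer for maximal activation. IC50 taken from fluorescence; RO0270608 run on every plate, and relative potency expressed as fold versus this control because cell activity drifted with passage.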

Integrin alpha-4/beta-1 [7] = biological target: T1, Integrin alpha-4/beta-1 (Homo sapiens, UniProt P05556+P13612); experiment: Inhibition of human VCAM1 binding to integrin alpha4beta1 receptor in human Ramos cells labeled with Calcein AM relative to RO0270608; type: cell-based; outline: as §2
Integrin alpha-4/beta-7 = biological target: T2, Integrin alpha-4/beta-7 (Homo sapiens, UniProt P13612+P26010); experiment: Inhibition of human MAdCAM1 binding to integrin alpha4beta7 receptor in human RPMI 8866 cells labeled with Calcein AM; type: cell-based; outline: as §2
T2 sequence (P13612 whole entry): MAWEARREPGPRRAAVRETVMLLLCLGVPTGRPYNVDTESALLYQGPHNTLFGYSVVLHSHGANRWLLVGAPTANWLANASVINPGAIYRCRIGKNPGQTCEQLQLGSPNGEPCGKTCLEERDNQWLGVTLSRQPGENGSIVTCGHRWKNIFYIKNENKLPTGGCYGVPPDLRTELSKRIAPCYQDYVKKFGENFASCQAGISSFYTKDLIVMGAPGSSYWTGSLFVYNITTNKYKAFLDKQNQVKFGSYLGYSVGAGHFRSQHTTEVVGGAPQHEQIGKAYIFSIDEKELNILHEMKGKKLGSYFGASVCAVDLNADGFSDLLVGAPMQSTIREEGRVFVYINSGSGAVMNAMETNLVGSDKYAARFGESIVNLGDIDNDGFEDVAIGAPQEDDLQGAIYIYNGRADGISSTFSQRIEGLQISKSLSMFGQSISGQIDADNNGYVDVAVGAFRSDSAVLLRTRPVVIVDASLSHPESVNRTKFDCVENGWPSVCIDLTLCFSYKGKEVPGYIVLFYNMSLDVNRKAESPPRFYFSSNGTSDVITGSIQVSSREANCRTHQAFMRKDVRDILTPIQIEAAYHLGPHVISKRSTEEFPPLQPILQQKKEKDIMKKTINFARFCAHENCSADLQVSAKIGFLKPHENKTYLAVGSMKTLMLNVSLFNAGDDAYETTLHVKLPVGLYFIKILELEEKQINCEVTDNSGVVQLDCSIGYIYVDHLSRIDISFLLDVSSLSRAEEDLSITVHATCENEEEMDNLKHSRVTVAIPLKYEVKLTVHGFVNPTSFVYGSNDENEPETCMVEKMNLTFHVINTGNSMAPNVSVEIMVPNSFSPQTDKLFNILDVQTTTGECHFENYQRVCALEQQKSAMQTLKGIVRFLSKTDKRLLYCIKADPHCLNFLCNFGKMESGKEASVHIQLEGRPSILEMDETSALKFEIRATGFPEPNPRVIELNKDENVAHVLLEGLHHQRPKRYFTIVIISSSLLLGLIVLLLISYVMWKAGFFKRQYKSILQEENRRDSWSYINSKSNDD
T2 sequence (P26010 whole entry): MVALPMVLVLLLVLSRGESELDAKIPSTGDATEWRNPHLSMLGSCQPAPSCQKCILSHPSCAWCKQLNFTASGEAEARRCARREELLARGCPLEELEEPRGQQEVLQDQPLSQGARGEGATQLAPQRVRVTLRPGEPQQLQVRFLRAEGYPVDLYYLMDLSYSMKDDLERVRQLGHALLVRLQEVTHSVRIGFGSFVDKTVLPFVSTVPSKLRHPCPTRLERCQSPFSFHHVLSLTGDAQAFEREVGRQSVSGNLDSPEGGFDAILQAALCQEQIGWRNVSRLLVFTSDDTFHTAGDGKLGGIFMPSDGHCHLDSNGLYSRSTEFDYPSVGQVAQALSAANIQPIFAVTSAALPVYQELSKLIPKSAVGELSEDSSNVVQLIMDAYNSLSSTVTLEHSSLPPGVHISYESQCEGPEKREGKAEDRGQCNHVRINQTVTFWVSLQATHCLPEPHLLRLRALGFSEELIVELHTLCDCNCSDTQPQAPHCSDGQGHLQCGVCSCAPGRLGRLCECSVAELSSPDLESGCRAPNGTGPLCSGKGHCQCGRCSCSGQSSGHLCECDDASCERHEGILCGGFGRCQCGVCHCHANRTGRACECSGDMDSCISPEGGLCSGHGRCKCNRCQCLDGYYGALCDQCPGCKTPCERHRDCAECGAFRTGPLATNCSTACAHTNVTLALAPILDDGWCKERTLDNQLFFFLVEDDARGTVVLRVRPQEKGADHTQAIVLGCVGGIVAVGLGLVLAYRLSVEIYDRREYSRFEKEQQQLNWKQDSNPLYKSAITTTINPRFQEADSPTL

Integrin alpha-4/beta-1 [8] = biological target: T1, Integrin alpha-4/beta-1; experiment: Inhibition of human VCAM1 binding to integrin alpha4beta1 receptor in human Ramos cells labeled with Calcein AM; type: cell-based; outline: as §2
[9] = AUC in monkey at 15 mg/kg, iv; conditions: cynomolgus monkey, plasma
[10] = Clearance in monkey at 15 mg/kg, iv; conditions: cynomolgus monkey, in vivo
Liver microsomes [11] = experiment: Stability in human liver microsomes assessed as prodrug hydrolysis; type: ADME, Microsome
Outline: (§3)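 Ester prodrug incubated in liver microsomal preparations from mouse, rat, dog, monkey and human; percent of ester remaining followed at 0, 10, 30 and 90 min. A buffer-only incubation without microsomes served as control.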

Liver [12] = experiment: Stability in dog liver microsomes assessed as prodrug hydrolysis; type: ADME, Canis lupus familiaris, Microsome; outline: as §3
Liver microsomes [13] = experiment: Stability in rat liver microsomes assessed as prodrug hydrolysis; type: ADME, Microsome; outline: as §3
[14] = Stability in monkey liver microsomes assessed as prodrug hydrolysis; type: ADME, Macaca mulatta, Microsome; conditions: rhesus monkey; outline: as §3
Liver [15] = experiment: Stability in mouse liver microsomes assessed as prodrug hydrolysis; type: ADME, Microsome; outline: as §3
Plasma = experiment: Stability in dog plasma assessed as unchanged prodrug level on days 1 and 6; type: ADME, cell-free, Canis lupus familiaris
Outline: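 Unchanged prodrug measured in dog plasma on days 1 and 6 of subchronic safety studies after dosing with the ester prodrug.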

Cynomolgus monkey [16] = experiment: Antiinflammatory activity in cynomolgus monkey challenged with aerosolized Ascaris suum extract assessed as reduction in total leukocytes influx into lungs at 10 and 30 mg/kg, po administered 2 hrs before antigen challenge measured 24 hrs after antigen challenge; type: functional, organism-based; parameters: dose 30 mg/kg; conditions: Macaca fascicularis
Outline: (§4)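 Cynomolgus monkeys (atopic) dosed orally at 10 or 30 mg/kg, or vehicle, then challenged 2 h later with aerosolized Ascaris suum extract. Bronchiolar lavage fluid collected 24 h post-challenge and inflammatory cells counted by type (macrophages, neutrophils, eosinophils, lymphocytes, total) as cells ×10^4/mL.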

Cynomolgus monkey [17] = experiment: Antiinflammatory activity in cynomolgus monkey challenged with aerosolized Ascaris suum extract assessed as reduction in neutrophils influx into lungs at 10 and 30 mg/kg, po administered 2 hrs before antigen challenge measured 24 hrs after antigen challenge; type: functional, organism-based; parameters: dose 30 mg/kg; conditions: Macaca fascicularis; outline: as §4
Cynomolgus monkey [18] = experiment: Antiinflammatory activity in cynomolgus monkey challenged with aerosolized Ascaris suum extract assessed as reduction in lymphocytes influx into lungs at 10 and 30 mg/kg, po administered 2 hrs before antigen challenge measured 24 hrs after antigen challenge; type: functional, organism-based; parameters: dose 30 mg/kg; conditions: Macaca fascicularis; outline: as §4
Cynomolgus monkey [19] = experiment: Antiinflammatory activity in cynomolgus monkey challenged with aerosolized Ascaris suum extract assessed as reduction in eosinophils influx into lungs at 10 and 30 mg/kg, po administered 2 hrs before antigen challenge measured 24 hrs after antigen challenge; type: functional, organism-based; parameters: dose 30 mg/kg; conditions: Macaca fascicularis; outline: as §4
Canis familiaris [20] = experiment: Cmax in dog at 50 mg/kg, po; type: ADME, organism-based, Canis lupus familiaris; parameters: dose 50 mg/kg, route oral; conditions: in vivo
Outline: (§5)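 Ester prodrug given orally (rat and dog 50 mg/kg, monkey 30 mg/kg). Plasma exposure measured as the parent acid, reported as AUC and Cmax; bioavailability (F%) calculated for the acid.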

[21] = Oral bioavailability in dog at 50 mg/kg; type: ADME, organism-based, Canis lupus familiaris; conditions: in vivo; outline: as §5
Canis familiaris [22] = experiment: AUC in dog assessed as (2S)-2-(2,6-dichlorobenzamido)-3-(4-(2-hydroxy-1,6-dimethyl-4-(trifluoromethyl)-1,2-dihydropyridin-3-yl)phenyl)propanoic acid level at 50 mg/kg, po; type: ADME, organism-based, Canis lupus familiaris, Plasma; parameters: dose 50 mg/kg, route oral; conditions: in vivo; outline: as §5
[23] = Oral bioavailability in rat at 50 mg/kg; type: ADME, organism-based; conditions: in vivo; outline: as §5
Rattus norvegicus [24] = experiment: Cmax in rat at 50 mg/kg, po; type: ADME, organism-based; parameters: dose 50 mg/kg, route oral; conditions: in vivo; outline: as §5
Rattus norvegicus [25] = experiment: AUC in rat assessed as (2S)-2-(2,6-dichlorobenzamido)-3-(4-(2-hydroxy-1,6-dimethyl-4-(trifluoromethyl)-1,2-dihydropyridin-3-yl)phenyl)propanoic acid level at 50 mg/kg, po; type: ADME, organism-based, Plasma; parameters: dose 50 mg/kg, route oral; conditions: in vivo; outline: as §5
[26] = Oral bioavailability in rat; type: ADME, organism-based; conditions: in vivo
hERG (KCNH2) = hERG (KCNH2) (Homo sapiens, UniProt Q12809); experiment: Inhibition of human ERG
[27] = Stability in simulated intestinal fluid at pH 7.5 assessed as half life; type: physicochemical; conditions: simulated gi fluid
[28] = Solubility in simulated gastric fluid at pH 2.0; type: physicochemical
[29] = Solubility in simulated intestinal fluid at pH 7.5; type: physicochemical
Macaca fascicularis [30] = experiment: Oral bioavailability in monkey at 30 mg/kg; conditions: cynomolgus monkey, in vivo
Macaca fascicularis [31] = experiment: AUC in monkey assessed as (2S)-2-(2,6-dichlorobenzamido)-3-(4-(2-hydroxy-1,6-dimethyl-4-(trifluoromethyl)-1,2-dihydropyridin-3-yl)phenyl)propanoic acid level at 30 mg/kg, po; conditions: cynomolgus monkey, in vivo
[32] = Solubility in water; type: physicochemical
[33] = Oral bioavailability in dog; type: ADME, organism-based, Canis lupus familiaris; conditions: in vivo

hERG (KCNH2), sequence (Q12809 whole entry): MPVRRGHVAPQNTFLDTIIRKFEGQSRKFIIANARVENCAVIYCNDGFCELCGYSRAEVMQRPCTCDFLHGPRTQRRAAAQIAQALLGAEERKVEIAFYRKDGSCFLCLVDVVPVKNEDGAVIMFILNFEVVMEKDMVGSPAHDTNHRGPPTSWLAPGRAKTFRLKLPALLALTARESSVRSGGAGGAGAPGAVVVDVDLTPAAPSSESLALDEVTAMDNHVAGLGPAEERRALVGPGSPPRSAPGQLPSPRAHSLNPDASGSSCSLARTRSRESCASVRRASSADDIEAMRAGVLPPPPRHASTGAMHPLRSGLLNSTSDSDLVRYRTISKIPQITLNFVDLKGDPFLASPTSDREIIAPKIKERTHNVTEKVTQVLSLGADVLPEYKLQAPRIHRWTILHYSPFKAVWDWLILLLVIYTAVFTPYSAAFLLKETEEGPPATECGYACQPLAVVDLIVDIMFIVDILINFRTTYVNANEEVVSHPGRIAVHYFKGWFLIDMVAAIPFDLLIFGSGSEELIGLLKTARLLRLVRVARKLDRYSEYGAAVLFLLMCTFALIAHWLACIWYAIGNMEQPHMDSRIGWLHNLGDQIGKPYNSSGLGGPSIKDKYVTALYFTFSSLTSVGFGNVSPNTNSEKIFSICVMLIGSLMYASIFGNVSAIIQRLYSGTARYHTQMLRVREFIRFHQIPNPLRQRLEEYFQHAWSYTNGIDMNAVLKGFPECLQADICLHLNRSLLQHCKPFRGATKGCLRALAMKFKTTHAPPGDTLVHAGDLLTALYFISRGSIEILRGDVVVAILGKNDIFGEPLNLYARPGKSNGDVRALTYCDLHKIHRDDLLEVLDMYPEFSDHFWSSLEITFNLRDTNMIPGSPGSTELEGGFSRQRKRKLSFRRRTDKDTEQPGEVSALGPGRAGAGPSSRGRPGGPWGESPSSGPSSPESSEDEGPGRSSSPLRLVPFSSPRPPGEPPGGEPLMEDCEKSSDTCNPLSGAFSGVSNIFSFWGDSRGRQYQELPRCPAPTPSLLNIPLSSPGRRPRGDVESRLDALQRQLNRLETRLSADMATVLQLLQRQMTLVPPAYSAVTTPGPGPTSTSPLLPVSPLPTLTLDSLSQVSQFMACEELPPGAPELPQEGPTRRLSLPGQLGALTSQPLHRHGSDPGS
T1 sequence (P05556 whole entry, one chain of several): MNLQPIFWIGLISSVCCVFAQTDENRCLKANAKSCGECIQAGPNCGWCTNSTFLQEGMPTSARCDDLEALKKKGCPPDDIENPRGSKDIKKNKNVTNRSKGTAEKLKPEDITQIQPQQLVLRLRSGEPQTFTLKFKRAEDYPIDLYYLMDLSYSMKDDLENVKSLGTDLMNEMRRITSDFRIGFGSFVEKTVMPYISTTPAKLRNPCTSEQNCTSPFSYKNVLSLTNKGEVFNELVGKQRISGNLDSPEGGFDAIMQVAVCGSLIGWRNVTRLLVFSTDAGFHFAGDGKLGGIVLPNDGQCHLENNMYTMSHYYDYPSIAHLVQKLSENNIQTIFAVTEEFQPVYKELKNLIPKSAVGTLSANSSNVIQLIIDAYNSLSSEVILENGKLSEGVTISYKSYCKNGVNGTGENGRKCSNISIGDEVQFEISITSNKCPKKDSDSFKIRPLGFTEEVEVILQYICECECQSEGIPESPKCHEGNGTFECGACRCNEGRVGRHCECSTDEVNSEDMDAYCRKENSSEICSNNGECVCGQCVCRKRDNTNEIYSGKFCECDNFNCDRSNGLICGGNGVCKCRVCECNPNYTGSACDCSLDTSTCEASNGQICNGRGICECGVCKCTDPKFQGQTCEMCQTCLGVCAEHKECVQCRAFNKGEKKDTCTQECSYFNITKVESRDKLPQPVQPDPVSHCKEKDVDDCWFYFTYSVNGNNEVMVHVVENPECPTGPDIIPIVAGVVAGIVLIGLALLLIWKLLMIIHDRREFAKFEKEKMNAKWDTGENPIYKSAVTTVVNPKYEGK

Cc1cc(C(F)(F)F)c(-c2ccc(C[C@H](NC(=O)c3c(Cl)cccc3Cl)C(=O)O)cc2)c(=O)n1C
clearance [1]: 16.5 mL/min/kg
AUC [2]: 10900 ng·h/mL
clearance [3]: 15.7 mL/min/kg
AUC [4]: 10900 ng·h/mL
Papp [5]: 0.14 ×10⁻⁶ cm/s
Ratio IC50 [6]: 6.5
Ratio IC50 (Integrin alpha-4/beta-1 [7]): 0.81
IC50 (Integrin alpha-4/beta-7): 42 nM
IC50 (Integrin alpha-4/beta-1 [8]): 32 nM
AUC [9]: 35100 ng·h/mL
clearance [10]: 3 mL/min/kg

Cc1cc(C(F)(F)F)c(-c2ccc(C[C@H](NC(=O)c3c(Cl)cccc3Cl)C(=O)OCCCN3CCOCC3)cc2)c(=O)n1C
Stability (Liver microsomes [11]): Stable
Stability (Liver [12]): Stable
Stability (Liver microsomes [13]): Unstable
Stability [14]: Unstable
Stability (Liver [15]): Unstable
Stability (Plasma): 10%
Activity (Cynomolgus monkey [16]): Active
Activity (Cynomolgus monkey [17]): Active
Activity (Cynomolgus monkey [18]): Active
Activity (Cynomolgus monkey [19]): Active
Cmax (Canis familiaris [20]): 2.4 µg/mL
bioavailability [21]: 13%
AUC (Canis familiaris [22]): 6420 ng·h/mL
bioavailability [23]: 11%
Cmax (Rattus norvegicus [24]): 2.5 µg/mL
AUC (Rattus norvegicus [25]): 6100 ng·h/mL
bioavailability [26]: 11%
IC20 (hERG (KCNH2)): 2900 nM
Stability [27]: Stable
solubility ([28]; simulated gastric fluid, read-out: solubility): 3900 µg/mL (≈ 5960 µM)
solubility [29]: 330 µg/mL (≈ 504 µM)
Papp [5]: 16.5 ×10⁻⁶ cm/s
bioavailability (Macaca fascicularis [30]): 46%
AUC (Macaca fascicularis [31]): 30150 ng·h/mL

CCOC(=O)[C@H](Cc1ccc(-c2c(C(F)(F)F)cc(C)n(C)c2=O)cc1)NC(=O)c1c(Cl)cccc1Cl
solubility [32]: 6 µg/mL (≈ 10.8 µM)
bioavailability [33]: 2%
bioavailability [26]: 18%
IC20 (hERG (KCNH2)): 2700 nM
Stability [27]: Stable
solubility ([28]; simulated gi fluid, BLD = below limit of detection): BLD
Papp [5]: 27.1 ×10⁻⁶ cm/s
